Experimental data taken from ChEMBL document CHEMBL1140106, “Blocking estrogen signaling after the hormone: pyrimidine-core inhibitors of estrogen receptor-coactivator binding” (J Med Chem, 2008).

Legend:
Estrogen receptor [1] = molecular target: T1, Estrogen receptor (Homo sapiens, UniProt P03372); test: Binding affinity to ERalpha assessed as inhibition of fluorescein-labeled nuclear receptor domain of steroid receptor coactivator 3 by TR-FRET assay
T1 sequence (P03372 whole entry): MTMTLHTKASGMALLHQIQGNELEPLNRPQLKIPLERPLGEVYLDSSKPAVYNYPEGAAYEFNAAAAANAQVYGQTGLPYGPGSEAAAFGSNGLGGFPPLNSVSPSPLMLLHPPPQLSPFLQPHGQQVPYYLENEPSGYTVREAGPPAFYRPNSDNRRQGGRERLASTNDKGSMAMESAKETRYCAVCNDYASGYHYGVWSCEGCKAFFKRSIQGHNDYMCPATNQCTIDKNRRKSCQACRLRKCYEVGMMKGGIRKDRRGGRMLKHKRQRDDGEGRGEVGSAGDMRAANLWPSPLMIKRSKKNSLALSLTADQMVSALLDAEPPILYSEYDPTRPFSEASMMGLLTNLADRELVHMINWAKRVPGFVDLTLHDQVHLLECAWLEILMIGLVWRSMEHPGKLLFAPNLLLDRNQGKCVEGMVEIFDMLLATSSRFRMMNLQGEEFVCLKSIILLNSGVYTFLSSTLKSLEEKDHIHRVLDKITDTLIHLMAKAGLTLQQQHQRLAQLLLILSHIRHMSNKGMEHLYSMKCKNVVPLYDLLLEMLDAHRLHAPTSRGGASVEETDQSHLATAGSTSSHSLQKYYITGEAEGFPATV
Method in brief: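 Fluorescein-SRC-3-NRD (50 nM) was then added for 1 h at room temperature in the dark. Buffer: 20 mM Tris pH 7.5, 0.01% NP40, 50 mM NaCl. SRC-1 Box II peptide served as positive control.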

Estrogen receptor beta = Estrogen receptor beta (Homo sapiens, UniProt Q92731); test: Binding affinity to ERbeta assessed as inhibition of fluorescein-labeled nuclear receptor domain of steroid receptor coactivator 3 by TR-FRET assay
Estrogen receptor beta, sequence (Q92731 whole entry, the tested form may be a part): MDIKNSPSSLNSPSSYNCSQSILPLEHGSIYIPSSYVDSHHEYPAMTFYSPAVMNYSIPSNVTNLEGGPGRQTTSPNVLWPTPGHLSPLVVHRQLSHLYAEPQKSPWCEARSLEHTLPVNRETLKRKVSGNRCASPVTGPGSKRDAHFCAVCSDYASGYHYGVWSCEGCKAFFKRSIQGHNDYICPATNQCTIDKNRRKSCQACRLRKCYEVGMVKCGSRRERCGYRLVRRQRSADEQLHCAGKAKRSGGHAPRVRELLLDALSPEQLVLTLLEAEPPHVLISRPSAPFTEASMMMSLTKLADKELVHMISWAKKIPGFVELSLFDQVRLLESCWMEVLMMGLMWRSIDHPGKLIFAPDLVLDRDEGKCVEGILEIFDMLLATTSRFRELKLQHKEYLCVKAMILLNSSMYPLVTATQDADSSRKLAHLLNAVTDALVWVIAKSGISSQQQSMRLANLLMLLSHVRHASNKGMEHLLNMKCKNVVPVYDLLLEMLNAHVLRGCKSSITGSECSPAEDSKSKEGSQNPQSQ

Estrogen receptor [2] = molecular target: T1, Estrogen receptor; test: Antagonist activity at ERalpha in human HEC1 cells assessed as inhibition of estrogen-induced transcriptional activity after 24 hrs by reporter gene assay; format: functional, cell-based, HEC-1
Method in brief: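 HEC-1 cells, which lack endogenous ER, were lipofectin-transfected with full-length ERα vector, 2ERE-luciferase reporter and pCMV β-gal as internal control. After 6 h the medium was changed to 5% charcoal-dextran-treated calf serum with ligands.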

| SMILES | Ki (Estrogen receptor [1]) [µM] | Ki (Estrogen receptor beta) [µM] | IC50 (Estrogen receptor [2]) [µM] |
| --- | --- | --- | --- |
| CC(C)CNc1cc(/C=C/c2ccccc2)nc(N(C)CC(C)C)n1 | > 1000 | > 1000 |  |
| CC(C)CNc1cc(SCC(C)C)nc(NCC(C)C)n1 | > 1000 | > 1000 |  |
| CC(C)(C)OC(=O)N(Cc1ccccc1)c1cc(CCc2cccc3ccccc23)nc(NCc2cccc3ccccc23)n1 | > 1000 | > 1000 |  |
| CC(C)CCc1cc(N(C)CC(C)C)nc(NCC(C)C)n1 | > 1000 | > 1000 |  |
| CC(C)(C)OC(=O)N(Cc1cccc2ccccc12)c1cc(CCc2cccc3ccccc23)nc(NCc2ccccc2)n1 | > 1000 | > 1000 |  |
| CC(C)CCc1cc(N(C)CC(C)C)nc(N(C)CC(C)C)n1 | > 1000 | > 1000 |  |
| CC(C)CCc1cc(NCC(C)C)nc(N(C)CC(C)C)n1 | 7.2 | > 1000 | 9.7 |
| CC(C)CN(C(=O)OC(C)(C)C)c1cc(CCc2cccc3ccccc23)nc(NCc2cccc3ccccc23)n1 | > 1000 | > 1000 |  |
| CC(C)CNc1cc(NCC(C)C)ncn1 | > 1000 |  |  |
| CCc1cc(NCC(C)C)nc(NCC(C)C)n1 |  | > 1000 |  |
| CC(C)CCc1cc(NCC(C)C)nc(SCC(C)C)n1 | > 1000 | > 1000 |  |
| CC(C)CCc1cc(N(CC(C)C)C(=O)OC(C)(C)C)nc(NCc2cccc3ccccc23)n1 | > 1000 | > 1000 |  |
| CC(C)CCc1cc(CCC(C)C)nc(NCC(C)C)n1 | > 1000 | > 1000 |  |
| CC(C)CNc1cc(NCC(C)C)nc(CCc2cccc3ccccc23)n1 | > 1000 | > 1000 |  |
| CC(C)CCc1nc(NCc2ccccc2)cc(NCC(C)C)n1 | > 1000 | > 1000 |  |
| CC(C)CCc1cc(SCc2ccccc2)nc(SCc2ccccc2)n1 | > 1000 | > 1000 |  |
| CC(C)CCc1cc(N(CC(C)C)C(=O)OC(C)(C)C)nc(NCc2ccccc2)n1 | > 1000 | > 1000 |  |
| CC(C)CCc1cc(N(Cc2cccc3ccccc23)C(=O)OC(C)(C)C)nc(NCc2ccccc2)n1 | > 1000 | > 1000 |  |
| C(=C\c1cc(/C=C/c2ccccc2)nc(NCc2cccc3ccccc23)n1)/c1ccccc1 | > 1000 | > 1000 |  |
| CC(C)CN(C)c1cc(/C=C/c2ccccc2)nc(N(C)CC(C)C)n1 | > 1000 | > 1000 |  |
| c1ccc(CNc2cc(CCc3cccc4ccccc34)nc(NCc3ccccc3)n2)cc1 | > 1000 | > 1000 |  |
| CC(C)CCc1cc(S(=O)(=O)Cc2ccccc2)nc(S(=O)(=O)Cc2ccccc2)n1 | > 1000 | > 1000 |  |
| CC(C)CN(C(=O)OC(C)(C)C)c1cc(CCc2cccc3ccccc23)nc(NCc2ccccc2)n1 | > 1000 | > 1000 |  |
| CC(C)CNc1cc(CCc2ccccc2)nc(N(C)CC(C)C)n1 | > 1000 | > 1000 |  |
| CC(C)CNc1cc(CCc2cccc3ccccc23)nc(N(C)CC(C)C)n1 | > 1000 | > 1000 |  |

| SMILES | Ki (Estrogen receptor [1]) [µM] | Ki (Estrogen receptor beta) [µM] | IC50 (Estrogen receptor [2]) [µM] |
| --- | --- | --- | --- |
| CC(C)CNc1nc(CCc2ccccc2)cc(N(C)CC(C)C)n1 |  | > 1000 |  |
| C(=C\c1cc(NCc2ccccc2)nc(NCc2cccc3ccccc23)n1)/c1ccccc1 | > 1000 | > 1000 |  |
| C(=C\c1cc(NCc2cccc3ccccc23)nc(NCc2cccc3ccccc23)n1)/c1ccccc1 | > 1000 | > 1000 |  |
| CC(C)CNc1nc(CCc2ccccc2)cc(N(Cc2ccccc2)C(=O)OC(C)(C)C)n1 | > 1000 | > 1000 |  |
| CC(C)CNc1nc(/C=C/c2ccccc2)cc(NCc2ccccc2)n1 | 16 | > 1000 | 9.8 |
| CC(C)CCc1cc(OCC(C)C)nc(OCC(C)C)n1 | > 1000 | > 1000 |  |
| O=S(=O)(Cc1ccccc1)c1cc(CCc2ccccc2)nc(S(=O)(=O)Cc2ccccc2)n1 | > 1000 | > 1000 |  |
| CC(C)CNc1nc(/C=C/c2ccccc2)cc(N(Cc2ccccc2)C(=O)OC(C)(C)C)n1 | > 1000 | 132 |  |
| CC(C)CSc1cc(CCc2ccccc2)nc(SCC(C)C)n1 | > 1000 | > 1000 |  |
| CC(C)CNc1nc(CCc2cccc3ccccc23)cc(NCc2ccccc2)n1 | > 1000 | > 1000 |  |
| c1ccc(CNc2cc(CCc3cccc4ccccc34)nc(NCc3cccc4ccccc34)n2)cc1 | > 1000 | > 1000 |  |
| CC(C)CNc1cc(CCc2cccc3ccccc23)nc(NCc2ccccc2)n1 | > 1000 | > 1000 |  |
| CC(C)CNc1cc(S(=O)(=O)CC(C)C)nc(NCC(C)C)n1 | > 1000 | > 1000 |  |
| c1ccc(CCc2cc(SCc3ccccc3)nc(SCc3ccccc3)n2)cc1 | > 1000 | > 1000 |  |
| CC(C)CS(=O)(=O)c1cc(CCc2ccccc2)nc(S(=O)(=O)CC(C)C)n1 | > 1000 | > 1000 |  |
| CC(C)CNc1nc(CCc2cccc3ccccc23)cc(NCc2cccc3ccccc23)n1 | > 1000 | > 1000 |  |
| CC(C)CCc1nc(NCC(C)C)cc(NCC(C)C)n1 | > 1000 | > 1000 |  |
| CC(C)CNc1cc(OCC(C)C)nc(NCC(C)C)n1 | > 1000 | > 1000 |  |
| CC(C)CN(C)c1cc(CCc2cccc3ccccc23)nc(N(C)CC(C)C)n1 | > 1000 | > 1000 |  |
| CC(C)CCc1cc(NCc2ccccc2)nc(NCc2ccccc2)n1 | 4.1 | > 1000 | 8.3 |
| CC(C)CCc1cc(SCC(C)C)nc(SCC(C)C)n1 | > 1000 | > 1000 |  |
| c1ccc(CCc2cc(NCc3cccc4ccccc34)nc(NCc3cccc4ccccc34)n2)cc1 | > 1000 | > 1000 | > 1000 |
| CC(C)CCc1cc(NCC(C)C)nc(NCc2cccc3ccccc23)n1 |  | > 1000 |  |
| CC(C)CCc1cc(NCc2ccccc2)nc(NCC(C)C)n1 | 5.8 | > 1000 | 5.8 |
| CC(C)CCc1cc(NCc2cccc3ccccc23)nc(NCC(C)C)n1 |  | > 1000 |  |

| SMILES | Ki (Estrogen receptor [1]) [µM] | Ki (Estrogen receptor beta) [µM] | IC50 (Estrogen receptor [2]) [µM] |
| --- | --- | --- | --- |
| CC(C)CCc1cc(CCC(C)C)nc(NCc2cccc3ccccc23)n1 | > 1000 | > 1000 |  |
| CC(C)CNc1cc(CCc2ccccc2)nc(NCc2ccccc2)n1 |  | > 1000 |  |
| CC(C)CNc1nc(/C=C/c2ccccc2)cc(N(C)CC(C)C)n1 | > 1000 | > 1000 | > 1000 |
| CC(C)CNc1nc(CCc2cccc3ccccc23)cc(N(C)CC(C)C)n1 |  | > 1000 |  |
| CC(C)CNc1nc(CCc2ccccc2)cc(NCc2ccccc2)n1 | 1.7 | > 1000 | 1.9 |
| CC(C)CNc1nc(CCc2ccccc2)cc(NCc2cccc3ccccc23)n1 | > 1000 | > 1000 |  |
| CC(C)CNc1nc(CCc2cccc3ccccc23)cc(N(Cc2cccc3ccccc23)C(=O)OC(C)(C)C)n1 | > 1000 | > 1000 |  |
| CC(C)CSc1cc(SCC(C)C)nc(SCC(C)C)n1 |  | > 1000 | > 1000 |
| CC(C)(C)OC(=O)N(Cc1cccc2ccccc12)c1cc(/C=C/c2ccccc2)nc(NCc2cccc3ccccc23)n1 | > 1000 | > 1000 |  |
| CC(C)CCc1cc(NCC(C)C)nc(S(=O)(=O)CC(C)C)n1 | > 1000 | > 1000 |  |
| CC(C)CCc1cc(S(=O)(=O)CC(C)C)nc(S(=O)(=O)CC(C)C)n1 | > 1000 | > 1000 |  |
| c1ccc(CCc2cc(CCc3ccccc3)nc(NCc3ccccc3)n2)cc1 | > 1000 | > 1000 |  |
| CC(C)CNc1cc(CCc2cccc3ccccc23)nc(NCc2cccc3ccccc23)n1 | > 1000 | > 1000 |  |
| C(=C\c1cc(NCc2ccccc2)nc(NCc2ccccc2)n1)/c1ccccc1 | > 1000 | > 1000 | > 1000 |
| CC(C)CNc1nc(CCc2cccc3ccccc23)cc(N(Cc2ccccc2)C(=O)OC(C)(C)C)n1 | > 1000 | > 1000 |  |
| c1ccc(CCc2cc(NCc3ccccc3)nc(NCc3cccc4ccccc34)n2)cc1 | > 1000 | > 1000 |  |
| CC(C)CN(C)c1cc(CCc2ccccc2)nc(N(C)CC(C)C)n1 | > 1000 | > 1000 |  |
| CC(C)CNc1cc(CCc2cccc3ccccc23)nc(NCC(C)C)n1 | 2.5 | > 1000 | 2.1 |
| CC(C)CN(C(=O)OC(C)(C)C)c1cc(CCc2ccccc2)nc(NCc2ccccc2)n1 | > 1000 | > 1000 |  |
| CC(C)CCc1cc(N(Cc2cccc3ccccc23)C(=O)OC(C)(C)C)nc(NCC(C)C)n1 | > 1000 | > 1000 |  |
| c1ccc(CNc2cc(NCc3ccccc3)nc(NCc3ccccc3)n2)cc1 | > 1000 | > 1000 |  |
| CC(C)CCc1cc(N(Cc2ccccc2)C(=O)OC(C)(C)C)nc(NCc2cccc3ccccc23)n1 | > 1000 | > 1000 |  |
| CC(C)CCc1cc(N(Cc2ccccc2)C(=O)OC(C)(C)C)nc(NCC(C)C)n1 | > 1000 | > 1000 |  |
| c1ccc(CNc2nc(CCc3cccc4ccccc34)cc(NCc3cccc4ccccc34)n2)cc1 | > 1000 | > 1000 |  |
